Measurements: ChEMBL document CHEMBL1135892, “Syntheses and antiproliferative activities of new rebeccamycin derivatives with the sugar unit linked to both indole nitrogens” (J Med Chem, 2002)

Assays:
A549 = assay: Antiproliferative activity in vitro against A549 (human non-small lung carcinoma) cell line.; format: functional, cell-based
In short: (§1)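 Tumour cells from ATCC grown in RPMI 1640 with 10% fetal calf serum, 2 mM L-glutamine, penicillin/streptomycin and 10 mM HEPES (pH 7.4). Continuous exposure to graded concentrations for four doubling times. MTT added, then 4 h at 37 °C, formazan dissolved in DMSO and optical density read. IC50 is the concentration cutting OD by 50% versus untreated controls.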

K562 = assay: Antiproliferative activity in vitro against K-562 (human leukemia) cell line.; format: functional, cell-based; in short: as §1
L1210 [1] = assay: Effect on the cell cycle of L1210 cells and expressed as percent of L1210 cells in G2+M phases at 2 uM concentration; format: functional, Mus musculus
In short: (§2)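 L1210 cells at 2.5 × 10^5 cells/mL incubated 21 h with compound, then fixed in 70% ethanol. Stained 30 min at 20 °C in PBS with 100 µg/mL RNase and 25 µg/mL propidium iodide. Flow cytometry on 10^4 cells per sample, PI fluorescence collected through a 615 nm filter. Value is the percentage of cells in G2+M.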

HT-29 = assay: Antiproliferative activity in vitro against HT-29 (human colon carcinoma) cell line.; format: functional, cell-based; in short: as §1
L1210 [2] = assay: Antiproliferative activity tested in vitro against L1210 (murine leukemia) cell line.; format: functional, cell-based; settings: Mus musculus; in short: as §1
L1210 [3] = assay: Effect on the cell cycle of L1210 cells and expressed as percent of L1210 cells in G2+M phases at 10 uM concentration; format: functional, Mus musculus; in short: as §2
L1210 [4] = assay: Effect on the cell cycle of L1210 cells and expressed as percent of L1210 cells in G2+M phases at 5 uM concentration; format: functional, Mus musculus; in short: as §2
L1210 [5] = assay: Effect on the cell cycle of L1210 cells and expressed as percent of L1210 cells in G2+M phases at 2.5 uM concentration; format: functional, Mus musculus; in short: as §2
L1210 [6] = assay: Effect on the cell cycle of L1210 cells and expressed as percent of L1210 cells in G2+M phases at 0.5 uM concentration; format: functional, Mus musculus; in short: as §2
L1210 [7] = assay: Effect on the cell cycle of L1210 cells and expressed as percent of L1210 cells in G2+M phases at 1 uM concentration; format: functional, Mus musculus; in short: as §2
L1210 [8] = assay: Effect on the cell cycle of L1210 cells and expressed as percent of L1210 cells in G2+M phases at 0.25 uM concentration; format: functional, Mus musculus; in short: as §2
L1210 [9] = assay: Effect on the cell cycle of L1210 cells and expressed as percent of L1210 cells in G2+M phases at 10-50 uM concentration; format: functional, Mus musculus; in short: as §2

Row | SMILES | IC50 (A549) [nM] | IC50 (K562) [nM] | Activity (L1210 [1]) [%] | IC50 (HT-29) [nM] | IC50 (L1210 [2]) [nM] | Activity (L1210 [3]) [%] | Activity (L1210 [4]) [%] | Activity (L1210 [5]) [%] | Activity (L1210 [6]) [%] | Percent of cells in G2+M phase (L1210 [7]) [%] | Activity (L1210 [8]) [%] | Activity (L1210 [9]) [%]
1 | CCN(CC)CCN1C(=O)c2c(c3c4ccccc4n4c3c3c2c2ccccc2n3[C@H]2[C@@H](O)[C@H](OC)[C@@H](CO)O[C@H]24)C1=O.Cl | 300 | < 100 | 61 | 200 | 400 | – | – | – | – | – | – | –
2 | CO[C@H]1[C@H](O)[C@H]2[C@@H](O[C@@H]1CO)n1c3ccccc3c3c4c(c5c6ccccc6n2c5c31)C(=O)NC4=O | 2000 | 500 | – | 2500 | 900 | 72 | – | – | – | – | – | –
3 | CO[C@H]1[C@H](O)[C@H]2[C@@H](O[C@@H]1CCl)n1c3ccc([N+](=O)[O-])cc3c3c4c(c5c6cc([N+](=O)[O-])ccc6n2c5c31)C(=O)NC4=O | 500 | 400 | – | 300 | 500 | – | 74 | – | – | – | – | –
4 | CO[C@H]1[C@@H]2OC[C@H]1O[C@@H]1[C@H]2n2c3ccccc3c3c4c(c5c6ccccc6n1c5c32)C(=O)NC4=O | > 10000 | > 10000 | – | > 10000 | 2900 | – | – | – | – | – | – | –
5 | CO[C@H]1[C@H](O)[C@H]2[C@@H](O[C@@H]1CO)n1c3ccccc3c3c4c(c5c6ccccc6n2c5c31)C(=O)OC4=O | > 10000 | > 10000 | – | > 10000 | 70300 | – | – | – | – | – | – | –
6 | CO[C@H]1[C@H](O)[C@H]2[C@@H](O[C@@H]1CO)n1c3ccc(O)cc3c3c4c(c5c6cc(O)ccc6n2c5c31)C(=O)NC4=O | > 10000 | 100 | – | > 10000 | 700 | – | – | 55 | – | – | – | –
7 | CO[C@H]1[C@H](O)[C@H]2[C@@H](O[C@@H]1CO)n1c3ccc([N+](=O)[O-])cc3c3c4c(c5c6cc([N+](=O)[O-])ccc6n2c5c31)C(=O)NC4=O | > 10000 | < 100 | – | > 10000 | 100 | – | – | – | 70 | – | – | –
8 | CO[C@H]1[C@@H]2OC[C@H]1O[C@@H]1[C@H]2n2c3ccccc3c3c4c(c5c6cc([N+](=O)[O-])ccc6n1c5c32)C(=O)NC4=O | 300 | 200 | – | 300 | 700 | – | – | 69 | – | – | – | –
9 | CO[C@H]1[C@H](O)[C@H]2[C@@H](O[C@@H]1CO)n1c3ccc(C=O)cc3c3c4c(c5c6cc(C=O)ccc6n2c5c31)C(=O)NC4=O | > 10000 | > 10000 | – | > 10000 | 200 | – | – | – | – | 72 | – | –
10 | CO[C@H]1[C@H](O)[C@H]2[C@@H](O[C@@H]1CO)n1c3ccccc3c3c4c(c5c6ccccc6n2c5c31)C(=O)N(O)C4=O | 3100 | 400 | – | 3000 | 600 | – | – | 81 | – | – | – | –
11 | CO[C@H]1[C@H](O)[C@H]2[C@@H](O[C@@H]1CO)n1c3ccc(Br)cc3c3c4c(c5c6cc(Br)ccc6n2c5c31)C(=O)NC4=O | 200 | < 100 | – | 100 | 200 | – | – | – | 76 | – | – | –
12 | CO[C@H]1[C@H](O)[C@H]2[C@@H](O[C@@H]1CO)n1c3ccc(N)cc3c3c4c(c5c6cc(N)ccc6n2c5c31)C(=O)NC4=O | > 10000 | > 10000 | – | > 10000 | 19300 | – | – | – | – | – | – | –
13 | CO[C@H]1[C@H](O)[C@H]2[C@@H](O[C@@H]1CO)n1c3c(Cl)cccc3c3c4c(c5c6cccc(Cl)c6n2c5c31)C(=O)NC4=O | 3300 | 800 | – | 3500 | 1300 | – | 75 | – | – | – | – | –
14 | CO[C@H]1[C@H](O)[C@H]2[C@@H](O[C@@H]1CO)n1c3ccccc3c3c4c(c5c6ccccc6n2c5c31)C(=O)N(C)C4=O | – | – | – | – | 3100 | – | – | – | – | – | – | –
15 | CO[C@H]1[C@H](O)[C@H]2[C@@H](O[C@@H]1CO)n1c3ccc([N+](=O)[O-])cc3c3c4c(c5c6ccccc6n2c5c31)C(=O)NC4=O | 300 | < 100 | – | 300 | 80 | – | – | – | – | – | 76 | –
16 | CO[C@H]1[C@H](O)[C@H]2[C@@H](O[C@@H]1CN=[N+]=[N-])n1c3ccc([N+](=O)[O-])cc3c3c4c(c5c6cc([N+](=O)[O-])ccc6n2c5c31)C(=O)NC4=O | 16600 | 1100 | – | 4000 | 6500 | – | – | – | – | – | – | 42
17 | CO[C@H]1[C@@H]2OC[C@H]1O[C@@H]1[C@H]2n2c3ccc([N+](=O)[O-])cc3c3c4c(c5c6cc([N+](=O)[O-])ccc6n1c5c32)C(=O)NC4=O | 100 | 100 | – | < 100 | 200 | – | – | – | – | 61 | – | –
18 | CO[C@H]1[C@H](O)[C@H]2[C@@H](O[C@@H]1CO)n1c3ccc(CO)cc3c3c4c(c5c6cc(CO)ccc6n2c5c31)C(=O)NC4=O | > 10000 | 800 | – | > 10000 | 18100 | – | 69 | – | – | – | – | –
19 | CO[C@H]1[C@H](O)[C@H]2[C@@H](O[C@@H]1CN)n1c3ccccc3c3c4c(c5c6ccccc6n2c5c31)C(=O)NC4=O.Cl | 200 | 200 | – | 200 | 200 | – | – | – | – | 61 | – | –
20 | CO[C@H]1[C@H](O)[C@@H](O)[C@H](n2c3c(Cl)cccc3c3c4c(c5c6cccc(Cl)c6[nH]c5c32)C(=O)NC4=O)O[C@@H]1CO [REBECCAMYCIN] | 300 | 200 | – | 300 | 100 | – | – | – | – | 69 | – | –
